Drawing on the RNAGym collection of RNA variant scans (doi:10.1126/science.aae0568), this text covers yeast fitness for 167 variants.

The labels stand for the following.
B1: tRNA (parent)
chain: GUUCCGUUGGCGUAAUGGUAACGCGUCUCCCUCCUAAGGAGAAGACUGCGGGUUCGAGUCCCGUACGGAACG

Variants at the floor of the assay were thinned out.

Variants of B1 are the subject of the data set. The data set is described as follows: yeast fitness relative to wild type (ratio to wild type); higher = fitter; tRNA-Arg(CCU), competitive growth, 37 C, YPD. A digest of the protocol:
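For this measurement, the tRNA-Arg(CCU) gene was varied by chemical synthesis at a 3% per-site mutation rate across 69 sites, and each variant was placed at the native genomic locus in Saccharomyces cerevisiae. The pooled strains went through a 24-hour competition in YPD at 37°C in six parallel replicates, with amplicons from start and end populations read by 100-nucleotide paired-end sequencing. Darwinian fitness relative to wild type followed from the change in each genotype's frequency. Genotypes needed ≥ 100 starting reads, and estimates < 0.5 were set to 0.5.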
Consider C34G C49U C66U, for which the yeast fitness was 0.557.

Take A14C G23A A45U C61U: the yeast fitness is 0.782.

For the variant G6C G17A C30U A42C G52C G63A A65U, the yeast fitness is at most 0.5.

For the variant U16A C24G G56A, the yeast fitness is at most 0.5.

For G6A G48C G58A, the yeast fitness was 0.57.

For U3A C11U U13A G17C G18C A36C, the yeast fitness was at most 0.5. The value for G18C U35A A45C C62U was 0.542; that for C5G A36U U59G A65U was at most 0.5. With C11A A36G C49G A70G the figure was 0.584; with C4A G17C, 0.629. The value for C27A C31U C60G was at most 0.5; that for A43G G58C was 0.855. Turning to G6A C22G U47A, the yeast fitness was at most 0.5. The value for U28G C46U C60A A65U A69U was at most 0.5. In the case of G17A U32A U54C, the yeast fitness is at most 0.5. A20G C34U A40U A42U: the yeast fitness was at most 0.5. The value for C30G U32C was 0.708; that for A20C C55G was 0.59; that for U3G C4U was 0.915. On to C11U U54A G58C, for which the yeast fitness is at most 0.5.

As to C5U G56A C61A, the yeast fitness was at most 0.5. Take U3C C27G A45C: the yeast fitness was at most 0.5. Consider C11G A21G C31G, for which the yeast fitness is at most 0.5.

As for A20C A37C A43G C55U, the yeast fitness is at most 0.5. With G6A U13C A14U C30U A69U the figure was at most 0.5.

Regarding U13A C34A A37G, the yeast fitness is at most 0.5. Take U19C C31G U53G U54A A57U: the yeast fitness turned out to be 0.653.

With C46U U53A, the yeast fitness was 0.704. For the variant G9A C22G U28A C31G C55A G68C, the yeast fitness was at most 0.5. With A40U C60A the figure was 0.604. The value for C4A U8C C49U C55A C66U was at most 0.5. In the case of U47A C49U, the yeast fitness is 0.913. The value for G17C G48A was 0.685; that for A15C A20U C31G C62A was at most 0.5. On to C33G A37G C49U C60U, for which the yeast fitness is 0.551. The value for C33A A37U C62A was 0.503. Take C55A A57C C66U: the yeast fitness was at most 0.5.

For the variant C4A G17A C27G G63A, the yeast fitness was at most 0.5.

For the variant A45C A65G C66U, the yeast fitness is 0.679. The value for G6A C29U C31U C33G U35C was at most 0.5; that for U2A U13G C62G was at most 0.5. The value for U26C G41C C61G A69C was at most 0.5; that for U3A G12C A15C U19A C34U C49A G67A was at most 0.5.

For the variant A15C G52C, the yeast fitness worked out at 0.575.

For the variant G25C C34U, the yeast fitness turned out to be 0.558.

As for U19C C24U, the yeast fitness turned out to be 0.969.

For the variant C4U C22A A40C C55G A57C A69U, the yeast fitness is at most 0.5.

U2C U8A G17C G38A C61A: the yeast fitness is at most 0.5. The value for C4U A42C A45G C66A A69U was at most 0.5; that for U26A C27A C31U was at most 0.5; that for G9C A21G A42G was at most 0.5.

Regarding A15C A57C, the yeast fitness was at most 0.5. As to C11G A15G C24G C46G G67A, the yeast fitness was at most 0.5. With U3C U59C A65C A69G the figure was 0.593. With G6A C22G A40C G41C G68C the figure was at most 0.5; with U2A C31G C61G, at most 0.5. Turning to G38C A69U A70U, the yeast fitness is at most 0.5. As to C30U G50A, the yeast fitness was determined as 0.83. Take G48C C62A: the yeast fitness worked out at 0.771.

For C11U A21G C24A C49U A65C, the yeast fitness is at most 0.5.

On to C5U A43G A69C, for which the yeast fitness turned out to be 0.72.

C5A U16C A21C C33U A40G U54G C62G: the yeast fitness was determined as 0.577.

For the variant U13A G38A C49G G50C A70G, the yeast fitness was at most 0.5. For the variant A21G G67U A70U, the yeast fitness was 0.607. The value for A42G G44C C60G was 0.606.

In the case of G17C U54A G56C, the yeast fitness was at most 0.5. For the variant U7G G41A, the yeast fitness stood at 0.776. With G9A C24G G39C G56C the figure was at most 0.5; with U19C C46U A69C, 0.724.

For C11G C55G, the yeast fitness was determined as 0.594. With C11U G17A A40C the figure was at most 0.5; with U7A C11A G18A C31U C34U U47C C49A G56A A57U, at most 0.5.

Take C5U U8C A20G C30A C61A: the yeast fitness turned out to be 0.649. C5G C27G C46G A65G: the yeast fitness was at most 0.5. Consider A14C C22U U32A C34U C66U, for which the yeast fitness came to 0.576.

As to G12C G17A C34G A40U A42U G67C, the yeast fitness was at most 0.5.

Regarding U2A C24U C30U C33G A36C A37C A42C A65U, the yeast fitness was at most 0.5. Take U2G G17C C33U U47A A69U: the yeast fitness is at most 0.5. Regarding G9A G10A C31G G52A A65C, the yeast fitness is at most 0.5. With U3A A37C C62U the figure was 0.529; with G17C A37U A69C, at most 0.5; with C11A C27U C31U C34G A40G G63C, at most 0.5. In the case of C4G G25A U28C A36C C60U U64A C66U, the yeast fitness was at most 0.5. Turning to C30U G58C C66U, the yeast fitness amounted to 0.663. The value for A37G G44C A45C G50A C55G C66A was at most 0.5; that for U35A C55U A65G was at most 0.5. Consider G41A A43C C49G A57G, for which the yeast fitness is at most 0.5. The value for G9A A43C was 1.07.

With G10A C11A C29A A69U, the yeast fitness was determined as 0.538. With A14U G17A G23C C29U C34G A45C U54G the figure was at most 0.5. The value for U8C A14C G18A C31U was at most 0.5. The value for C24A C49U C55U was at most 0.5. For the variant C11A U19G A36G U54C U64C G67A, the yeast fitness is at most 0.5.

Consider G9C A14C A15U G23A C34A G52C G63C, for which the yeast fitness stood at 0.585.

As for G6A C31U C55U, the yeast fitness worked out at 0.571. C11A U16C G18C U35C A45C A57C G68C: the yeast fitness was determined as 0.515. In the case of G23A A40G G41A A45U G51C, the yeast fitness is at most 0.5. Turning to C24U C33G U59C U64A, the yeast fitness is 0.686. For the variant C4U C29U C31A C55U A57C, the yeast fitness was at most 0.5. With C4A U7C G41A C49A U54C the figure was at most 0.5. With A15G G44C G68U the figure was at most 0.5. For the variant A21C U26A C27G, the yeast fitness came to 0.581. Consider U8C G12C, for which the yeast fitness was found to be 0.853. Turning to U3C G9A C61U, the yeast fitness was 0.827. For the variant A21U A42C U47G G63A A69U, the yeast fitness is at most 0.5. Turning to G6A A20U C62U A65G, the yeast fitness is at most 0.5.

In the case of C27U A45G U53C, the yeast fitness stood at 0.544. The value for C11U A20G C29G C34G U54C was at most 0.5; that for C4U A14G A21G C49U was 0.677. With C11U C30U G52C the figure was at most 0.5; with C4G U7G C55G, at most 0.5; with A14C U35C, 0.695. In the case of A37G C66U A69U, the yeast fitness was found to be 0.674.

In the case of U2C C66A, the yeast fitness turned out to be 0.611.

Regarding A36U G38C A43G G68C, the yeast fitness was at most 0.5. With C30G G38C G52A C55U the figure was at most 0.5. The value for C4G U19G A43U was at most 0.5; that for G18A A21U A37U A42U C46A G58C U64A was at most 0.5; that for G6A U35A A40U G41C C49A was at most 0.5.

Take G17C U35A C61U: the yeast fitness was at most 0.5. As to C5U C31U G50A C55G, the yeast fitness was determined as 0.57. With G6A U13A C46G, the yeast fitness was at most 0.5. With C5A A69U A70C the figure was 0.768. In the case of G6A U19G A42G, the yeast fitness is at most 0.5. Consider C5G G17U A45U G68C, for which the yeast fitness was at most 0.5. For A20C U53A, the yeast fitness stood at 0.767.

As to G12A C22A A36G A37G A57U, the yeast fitness is at most 0.5. The value for C4U G10A A14U C46U was at most 0.5; that for G9A C24U A40U G68C was at most 0.5; that for C4G C5U A43G was at most 0.5.

For the variant C27A C66G A70C, the yeast fitness was at most 0.5.

With A15G C33U A40G G51C A57U, the yeast fitness was at most 0.5. With C46U G52C A57U the figure was at most 0.5. Consider A37U C66A, for which the yeast fitness was found to be 0.528. On to A15C U35A, for which the yeast fitness worked out at 0.599. The value for C27A C30G G41C C61G C62U A69U was 0.557; that for C22U C46U G50C C55U A57U C62G A70U was at most 0.5; that for G12A A20U U32A C49G G63A A65U was 0.535. With U8C U16A A21C C24G A37U C55U the figure was at most 0.5; with G6A A14G C24A A36G A45U, at most 0.5. In the case of C4U A65C, the yeast fitness turned out to be 0.873. Turning to G51C C61A, the yeast fitness stood at 0.516. As for C30A U35C, the yeast fitness turned out to be 0.93.

On to C11A G25C C29U, for which the yeast fitness was at most 0.5.

With U19C A42U C46U C55G, the yeast fitness is at most 0.5. On to A45G G51A, for which the yeast fitness turned out to be 0.716.

As to G50A G51C C60G, the yeast fitness was at most 0.5. With G10C A36C U47A G48C U54G A65C, the yeast fitness was at most 0.5.

As for C22G C24A G38A G67A, the yeast fitness was 0.531. With U13G C27A C30A G63C the figure was 0.537.

With U8C C31G G51A G68C, the yeast fitness is at most 0.5. The value for A40G G56C was 0.725.

As to C5A A37C C46U A65C, the yeast fitness is at most 0.5. In the case of C24A U26G A43C G68C, the yeast fitness is at most 0.5. The value for U54G A65C was 0.606; that for G12C C27G G56C was at most 0.5. The value for G9A C30U G44A was 0.615.

Turning to U26C G48C G52C A57C G58A, the yeast fitness was at most 0.5. For C31U C34A, the yeast fitness amounted to 0.863.

On to G6C C30A A45G C55G A57U C62G U64C, for which the yeast fitness was at most 0.5.

G18C C29U C30U A37G C49U G67A: the yeast fitness was at most 0.5. With C5G G9C C29U C30U C55A A65G the figure was at most 0.5; with U19C U53C C61A G68A, at most 0.5. With U13A U19C A20U C29G C33G A37G C49U C66U the figure was 0.601; with U7A A40C C60A, 0.543; with U2A G9C U13A A15G C33A A37U G50C C61U A69U, at most 0.5.

As to U2C A14G U28A, the yeast fitness is 0.534.
